Assay [1] has as its system Escherichia coli RNase P. The conditions noted are these: cited from earlier work.
Assay [2] concerns the target T1, B. subtilis RNase P (Bacillus subtilis, UniProt P25814).
T1 sequence (P25814 1-116): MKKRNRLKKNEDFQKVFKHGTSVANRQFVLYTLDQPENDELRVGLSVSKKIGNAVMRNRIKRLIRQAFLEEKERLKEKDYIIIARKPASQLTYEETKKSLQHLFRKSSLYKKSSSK
The assay is described as follows: RNase P cleavage activity in response to HTS reagents. Type of assay: biochemical. In outline: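 B. subtilis holoenzyme formed by adding P protein to refolded P RNA, 30 min at 37°C. Enzyme pre-incubated 30 min with 2% DMSO at 30°C. Reaction started with an equal volume of Fl-pre-tRNAAsp substrate, quenched with 80 mM CaCl2 at various times. Fluorescence polarization read at λex 485 nm / λem 520 nm.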

The target of assay [3] is Bacillus subtilis RNase P. The format is biochemical. The conditions noted are these: read-out: IC50 for inhibition of RNase P; Buffer B (pH 7.2, 10 mM MgCl2, 100 mM KCl), 50 nM Fl-pre-tRNA^Asp, 0.4 nM RNase P, 4 nM P protein, 37°C.
Assay [4] concerns Fl-pre-tRNA^Asp. In words: FA titration: binding of compounds to Fl-pre-tRNA^Asp. Also noted: species or system Bacillus subtilis. The conditions noted are these: for change in anisotropy (ΔFA) upon binding to Fl-pre-tRNA^Asp: Figure 4A, buffer B; for Kd: read-out: Kd for Fl-pre-tRNA^Asp, 37°C. In outline: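 RNA first heat-denatured 3 min at 95°C, then refolded at 37°C. Kd taken from the dependence of the FA signal on compound concentration. Competition run at fixed compound with varied yeast tRNAMix in buffer B.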

The target of assay [5] is Dictyostelium discoideum RNase P. The conditions noted are these: read-out: Ki (non-competitive); cited from earlier work.
The target in assay [6] is native yeast tRNA^Phe. As to conditions: cited from earlier work.
[7] abbreviates: Buffer B + 12 mg/ml yeast tRNA^Mix.
Setting [8] is: Buffer B, 50 nM Fl-pre-tRNA^Asp.

These results are taken from paper PMC4227764 (Nucleic Acids Research, 2014).

Like-named read-outs stand apart in the source and are kept apart here.

As a reminder, the IC50 is the concentration at which inhibition is half-maximal. For `COc1ccc(C[C@H](N)C(=O)N[C@H]2[C@@H](O)[C@H](n3cnc4c(N(C)C)ncnc43)O[C@@H]2CO)cc1` [puromycin], the half-maximal inhibitory concentration (IC50) in assay [1] is roughly 3000 µM.

`C[S+](C)[O-]` [DMSO, dimethyl sulfoxide]: the “inhibition of RNase P activity” value in assay [2] (2% DMSO) is on record as 20%.

What is called Kd is a measure of binding affinity in units of concentration. Regarding `NC[C@H]1O[C@H](O[C@H]2[C@H](O)[C@@H](O[C@H]3O[C@H](CO)[C@@H](O)[C@H](N)[C@H]3O)[C@H](N)C[C@@H]2N)[C@H](N)[C@@H](O)[C@@H]1O` [KanB, kanamycin B], the concentration for half-maximal inhibition (IC50) in assay [3] came out at 52 ± 6 µM. In assay [4], the “change in anisotropy (ΔFA) upon binding to Fl-pre-tRNA^Asp” value is given as roughly 35 mA. The dissociation constant Kd is 540 ± 60 µM in assay [4] (setting [7]) and 220 ± 20 µM in assay [4] (setting [8]).

As to Spiramycin, the “effect on steady-state turnover” value in assay [1] is listed as “activate the steady-state turnover”.

As usually defined, the Ki is the equilibrium dissociation constant of an inhibitor or competing ligand from its target. Turning to `NC[C@@H]1O[C@H](O[C@H]2[C@@H](O)[C@H](O[C@@H]3[C@@H](O)[C@H](N)C[C@H](N)[C@H]3O[C@H]3O[C@H](CN)[C@@H](O)[C@H](O)[C@H]3N)O[C@@H]2CO)[C@H](N)[C@@H](O)[C@@H]1O` [NeoB, neomycin B], the IC50 in assay [3] is 23 ± 3 µM; in assay [1] it was 60 µM. For the same molecule, in assay [4], the “change in anisotropy (ΔFA) upon binding to Fl-pre-tRNA^Asp” value was roughly 50 mA. The Kd in assay [4] (setting [7]) is 100 ± 20 µM; in assay [4] (setting [8]), 90 ± 5 µM; in assay [6], 90 µM. Besides, the inhibition constant Ki in assay [5] is 143 µM.

As for nonidet P-40 [NP-40], in assay [2] (0.01–0.1% v/v), the “effect on RNase P activity” value is on record as “unaffected”.
